# Screens as filed in PubChem.
# HIV Rev-RRE inh: HIV-1 Rev-RRE binding inhibitors, primary screen, biochemical, FRET, protein-RNA interaction; P05866; Rev peptide-RRE RNA binding; inhibition, % at 8 µM; 0.79% of 97,000 active; AID 704, 2007;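 active = inhibition above the screen-wide mean plus 3 SD, cut at about 35% in these data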;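 note: 0% = median DMSO wells and 100% = median Neomycin B control wells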
#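 Assay system: labelled RRE RNA duplex and labelled Rev peptide / Medium: HEPES pH 7.5 salt buffer with EDTA / Reagent: labelled Rev peptide / Schedule: 5 + 15 min at 25 °C / Signal: FRET, excitation 480 nm, emission 540 nm donor and 671 nm acceptor / Benchmarks: DMSO and neomycin B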
# Pyk2 oligo antag: antagonists of Pyk2 self-association, primary screen, Q293 cells, FERM NanoBiT luminescence, HTS | stronger effect = lower value | z-score (the deposit names both 25 µM and 10 µM) | 0.83% of 99,000 active | AID 1347419, 2020;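 active = Z-score of -3 or lower, scaled per plate to the spread of control and sample wells; inactive = z-score above -3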;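 note: negative z-score means lost luminescence so less FERM oligomerization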
# Phagocytosis inh: inhibitors of macrophage phagocytosis, primary screen, imaging, J774A.1 cells, IgG beads; inhibition, % at 5 µM; 0.07% of 110,000 active; AID 1029, 2008; J774A.1 macrophage IgG-bead phagocytosis;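 active = inhibition above the mean of the plate negative controls plus 5 SD, cut at about 13% in these data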;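 note: phagocytic index as fraction of beads internalized from green versus red external bead signal; plate controls were DMSO negative control for no effect and cytochalasin-D positive control for full effect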
# DAT uptake mod: changed hDAT dopamine uptake under cocaine IC80, either direction, primary screen, cocaine antagonist project, cell-based, LLC-PK1 hDAT, [14C]-dopamine uptake, MLSMR; LLC-PK1 hDAT cells, [14C]-dopamine uptake with cocaine IC80; actives deviate in either direction; B-score at 10 µM; Sodium-dependent dopamine transporter (Homo sapiens), Q01959; 1.3% of 110,000 active;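 active = Z score or B-score, a plate-position-corrected score, falls beyond the plate's 99.7% confidence bounds, in either direction; inactive = both scores lie inside the 99.7% bounds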;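 note: scored against the spread of the other compound wells on the same plate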
# Cav32 inh: Cav3.2 calcium influx blockers – cell-based, Fluo-4 calcium fluorescence, FDSS, MLSMR library, primary screen | 4% of 100,000 active | B-score at 10 µM | Cav3.2-expressing cells; stronger effect = lower value | Voltage-dependent T-type calcium channel subunit alpha-1H (Homo sapiens), O95180;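 active = single-dose well whose peak fluorescence ratio is a statistical outlier from its plate by either plate-standardised score or position-corrected B-score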
# Measles CPE: compounds protecting cells from measles virus cytopathic effect, primary screen, measles RdRp inhibitor project, single point, MLSMR library, absorbance; Measles virus-infected cells, CPE protection; protection (pct of control), % at 4 µM; 1.5% of 140,000 active; AID 841, 2007; in the data active = protection mostly above about 24%, no sharp cut-off; inactive = mostly below about 26%
# Starred values were filed as active, the others as inactive; nt = no result given; [ ] = another dose, or the depositor's remark. A selection: hits, their analogues and other compounds. The true share with any hit is near 5.9%.
SMILES,HIV Rev-RRE inh,Pyk2 oligo antag,Phagocytosis inh,DAT uptake mod,Cav32 inh,Measles CPE
Cc1ccc(/C(O)=C2\C(=O)C(=O)N(Cc3cccnc3)C2c2ccccc2[N+](=O)[O-])cc1 (configuration not stated),nt,nt,3,nt,nt,7
CC1=C(CC[C@@H](C)CO)OC2CC3C4CCC5CC(O)CCC5(C)C4CC(=O)C3(C)C12 (some centres not stated),nt,nt,nt,0.049,-3.6,nt
COc1ccc(N(CC(=O)N2CCN(c3ccccc3)CC2)S(=O)(=O)c2c(C)noc2C)cc1,3,nt,0,0.58,-3.6,41*
COc1ccc(OC)c(-c2csc(NC(=O)CSc3ccc([N+](=O)[O-])cc3)n2)c1,nt,nt,-6,nt,nt,12
COc1ccc(S(=O)(=O)N2CCCCCC2)cc1NC(=O)Cc1cc(OC)c(OC)c(OC)c1,nt,nt,-1,nt,nt,4
CCCCC(=O)NC(c1ccco1)c1c(O)ccc2ccccc12 (configuration not stated),2,-1.4,-1,-0.5,-5.5*,7
Cc1nc2cc(-c3ccsc3-n3c(C)ccc3C)[nH]n2c(=O)c1Cl,9,0.41,nt,-0.91,-4.7*,19
O=C(NC(=S)NCC1CCCO1)c1ccc([N+](=O)[O-])cc1 (configuration not stated),nt,nt,7,nt,nt,8
CC(C)Cc1nc(N2CCN(C(=O)Cc3ccccc3)CC2)c(C#N)c2c1COC(C)(C)C2,nt,nt,-1,nt,nt,nt
COc1ccc(OC)c(NC(=O)CSc2nnc(-c3ccco3)n2-c2ccccc2)c1,8,-1.6,1,-0.33,-0.021,7
CN(CCOC(=O)c1ccc2c(c1)OCCO2)C(C)(C)C,-1,0.36,nt,-1.4,-0.14,88*
CC(C)[C@H](NC(=O)c1ccc(C(C)(C)C)cc1)C(=O)Nc1nnc(C2CC2)s1,nt,nt,-5,nt,nt,3
O=C1CC(c2ccc(Br)cc2)NC(c2ccc(Br)cc2)C1c1ccccc1 (configuration not stated),nt,nt,-7,nt,nt,53*
Cc1ccccc1OCC(=O)N/N=C/c1ccc(Sc2nc3ccccc3s2)o1,7,0.19,0,0.026,-6.8*,7
O=C(Cn1c(C(=O)N2CCN(C3CCCC3)CC2)cc2sccc21)c1ccccc1,5,-3,-1,2.5*,-0.72,7
COC(C[C@H]1O[C@H]1[C@@H](O)[C@@H](C)OCc1ccccc1)OC,nt,nt,nt,0.51,-0.65,nt
O=C(O)c1ccc(NC(=S)NC2CCCCC2)cc1,nt,nt,-5,nt,nt,38
COc1cccc(OCCOc2c(OC)cccc2OC)c1,0,0.46,3,-1.3,0.31,6
CCn1c(CSc2nc3ccccc3s2)nnc1SCC(=O)c1ccc(Cl)cc1,0,-0.2,-1,-0.99,-4.2*,34
CNC(=O)OC(C)CNS(=O)(=O)c1ccc(C)cc1 (configuration not stated),6,1.2,-1,0.55,2.5,10
Cc1ccc(N(CC(O)COCc2ccco2)S(=O)(=O)c2ccc(C)cc2)cc1 (configuration not stated),2,-0.24,-3,2,-2.3,46*
COc1ccc(CN(C(=O)CN2C(=O)COc3ccccc32)C2CCCC2)c(OC)c1,4,-2.6,0,1.3,-0.81,4
COC(=O)C1=C(C)N=C2SC(C)C(=O)N2C1c1cccc(F)c1 (configuration not stated),3,-3.6*,6,0.29,-4.6*,0
COc1ccc(C(CCN2CCCC(C)C2)c2c(OC)cc(OC)c3c2OC(=O)CC3c2cc(OC)c(OC)c(OC)c2)cc1 (configuration not stated),nt,nt,nt,-0.33,-0.98,nt
COc1ccc(NC(=O)[C@@H](NC(=O)c2ccccc2)C(C)C)cc1S(=O)(=O)N1CCCCC1,nt,-0.52,-5,nt,nt,14
SMILES,HIV Rev-RRE inh,Pyk2 oligo antag,Phagocytosis inh,DAT uptake mod,Cav32 inh,Measles CPE
COc1cccc(CC(=S)N2CCOCC2)c1,nt,nt,-3,nt,nt,26
CS(=O)(=O)Nc1ccccc1C(=O)O,nt,1.4,0,2.2,0.4,51*
COc1ccc(-n2c(COc3cccc4ccccc34)nnc2SCC#N)cc1,10,-1.2,nt,0.25,-2.2,32
COc1cccc(NC(=O)c2ccc(CN3CCN(c4ccccc4)CC3)cc2)c1,9,-0.39,nt,1.6,-5.4*,15
Cc1cc(Cl)ccc1OCC(=O)N1CCCN(C(=O)COc2ccc(Cl)cc2C)CC1,nt,nt,-5,nt,nt,5
CCN1CCN(C(=O)c2ccc(Cn3c(=O)[nH]c4cc(OC)c(OC)cc4c3=O)cc2)CC1,6,-0.62,-2,0.05,-0.065,6
CCOC(=O)c1ccccc1NC(=O)CSc1nnc(COc2ccccc2)n1CC,6,-0.47,0,0.092,-5.7*,53*
CCCCCCc1cc2cc(C(N)=O)c(=N)oc2cc1O,87*[fluorescence artefact?],nt,1,-0.066,-11*,37
CCOC(=O)c1c(NC(=O)CN2CCCCC2)sc2c1CCC(C=O)=C2Cl,16,-3.1*,0,0.022,0.016,4
CCNc1cccc2c1C(=O)N(C)C2=O,nt,0.38,0,-0.039,-4.1*,6
CN(C)c1ccc(C=C2C(=O)OC(C)(C(C)(C)C)OC2=O)cc1 (configuration not stated),63*,-0.62,-1,-0.6,0.4,19
S=C1NC[C@H](Cc2cccc3ccccc23)N1CC1CCCCC1,nt,nt,nt,-0.73,0.54,nt
COC(=O)C1=C(NC(=O)c2ccc(C)cc2)CCS1,2,-0.29,nt,-0.029,-0.022,2
CC(C)CCn1c(N2CCN(c3cccc(Cl)c3)CC2)nc2c1c(=O)[nH]c(=O)n2C,nt,-0.12,nt,0.059,-8.5*,16
O=C(c1ccco1)N1CCN(C(=O)c2ccc(COc3ccc(Cl)cc3Cl)o2)CC1,2,0,nt,2.6,-5.8*,nt
Cc1ccc(-n2c(=O)c3sccc3n(Cc3cc(=O)n4cc(Cl)ccc4n3)c2=O)cc1F,nt,nt,4,nt,nt,9
CN1C(=O)/C(=C/c2cn(CC(=O)N3CCCCC3)c3ccccc23)c2ccccc21,11,nt,0,3.8*,-1.4,18
Cc1ccc(CN2CCN(CC(=O)NCc3ccc(Cl)cc3)C2=O)cc1,9,-1.6,0,0.39,-4*,7
